Source: ChEMBL document CHEMBL5661979, “Pharmacological inhibition of BMK1 suppresses tumor growth through promyelocytic leukemia protein” (Cancer Cell, 2010)

Legend:
[1] = molecular target: DNA-dependent protein kinase catalytic subunit (Homo sapiens, UniProt P78527); experiment: Inhibition of PRKDC in human HeLa cells lysate at 10 uM pre incubated for 15 mins followed by ADP acyl phosphate probe addition and measured after 10 mins by LC-MS/MS analysis relative to control; format: subcellular; details: time 25.0 min
Sequence of DNA-dependent protein kinase catalytic subunit (P78527 whole entry): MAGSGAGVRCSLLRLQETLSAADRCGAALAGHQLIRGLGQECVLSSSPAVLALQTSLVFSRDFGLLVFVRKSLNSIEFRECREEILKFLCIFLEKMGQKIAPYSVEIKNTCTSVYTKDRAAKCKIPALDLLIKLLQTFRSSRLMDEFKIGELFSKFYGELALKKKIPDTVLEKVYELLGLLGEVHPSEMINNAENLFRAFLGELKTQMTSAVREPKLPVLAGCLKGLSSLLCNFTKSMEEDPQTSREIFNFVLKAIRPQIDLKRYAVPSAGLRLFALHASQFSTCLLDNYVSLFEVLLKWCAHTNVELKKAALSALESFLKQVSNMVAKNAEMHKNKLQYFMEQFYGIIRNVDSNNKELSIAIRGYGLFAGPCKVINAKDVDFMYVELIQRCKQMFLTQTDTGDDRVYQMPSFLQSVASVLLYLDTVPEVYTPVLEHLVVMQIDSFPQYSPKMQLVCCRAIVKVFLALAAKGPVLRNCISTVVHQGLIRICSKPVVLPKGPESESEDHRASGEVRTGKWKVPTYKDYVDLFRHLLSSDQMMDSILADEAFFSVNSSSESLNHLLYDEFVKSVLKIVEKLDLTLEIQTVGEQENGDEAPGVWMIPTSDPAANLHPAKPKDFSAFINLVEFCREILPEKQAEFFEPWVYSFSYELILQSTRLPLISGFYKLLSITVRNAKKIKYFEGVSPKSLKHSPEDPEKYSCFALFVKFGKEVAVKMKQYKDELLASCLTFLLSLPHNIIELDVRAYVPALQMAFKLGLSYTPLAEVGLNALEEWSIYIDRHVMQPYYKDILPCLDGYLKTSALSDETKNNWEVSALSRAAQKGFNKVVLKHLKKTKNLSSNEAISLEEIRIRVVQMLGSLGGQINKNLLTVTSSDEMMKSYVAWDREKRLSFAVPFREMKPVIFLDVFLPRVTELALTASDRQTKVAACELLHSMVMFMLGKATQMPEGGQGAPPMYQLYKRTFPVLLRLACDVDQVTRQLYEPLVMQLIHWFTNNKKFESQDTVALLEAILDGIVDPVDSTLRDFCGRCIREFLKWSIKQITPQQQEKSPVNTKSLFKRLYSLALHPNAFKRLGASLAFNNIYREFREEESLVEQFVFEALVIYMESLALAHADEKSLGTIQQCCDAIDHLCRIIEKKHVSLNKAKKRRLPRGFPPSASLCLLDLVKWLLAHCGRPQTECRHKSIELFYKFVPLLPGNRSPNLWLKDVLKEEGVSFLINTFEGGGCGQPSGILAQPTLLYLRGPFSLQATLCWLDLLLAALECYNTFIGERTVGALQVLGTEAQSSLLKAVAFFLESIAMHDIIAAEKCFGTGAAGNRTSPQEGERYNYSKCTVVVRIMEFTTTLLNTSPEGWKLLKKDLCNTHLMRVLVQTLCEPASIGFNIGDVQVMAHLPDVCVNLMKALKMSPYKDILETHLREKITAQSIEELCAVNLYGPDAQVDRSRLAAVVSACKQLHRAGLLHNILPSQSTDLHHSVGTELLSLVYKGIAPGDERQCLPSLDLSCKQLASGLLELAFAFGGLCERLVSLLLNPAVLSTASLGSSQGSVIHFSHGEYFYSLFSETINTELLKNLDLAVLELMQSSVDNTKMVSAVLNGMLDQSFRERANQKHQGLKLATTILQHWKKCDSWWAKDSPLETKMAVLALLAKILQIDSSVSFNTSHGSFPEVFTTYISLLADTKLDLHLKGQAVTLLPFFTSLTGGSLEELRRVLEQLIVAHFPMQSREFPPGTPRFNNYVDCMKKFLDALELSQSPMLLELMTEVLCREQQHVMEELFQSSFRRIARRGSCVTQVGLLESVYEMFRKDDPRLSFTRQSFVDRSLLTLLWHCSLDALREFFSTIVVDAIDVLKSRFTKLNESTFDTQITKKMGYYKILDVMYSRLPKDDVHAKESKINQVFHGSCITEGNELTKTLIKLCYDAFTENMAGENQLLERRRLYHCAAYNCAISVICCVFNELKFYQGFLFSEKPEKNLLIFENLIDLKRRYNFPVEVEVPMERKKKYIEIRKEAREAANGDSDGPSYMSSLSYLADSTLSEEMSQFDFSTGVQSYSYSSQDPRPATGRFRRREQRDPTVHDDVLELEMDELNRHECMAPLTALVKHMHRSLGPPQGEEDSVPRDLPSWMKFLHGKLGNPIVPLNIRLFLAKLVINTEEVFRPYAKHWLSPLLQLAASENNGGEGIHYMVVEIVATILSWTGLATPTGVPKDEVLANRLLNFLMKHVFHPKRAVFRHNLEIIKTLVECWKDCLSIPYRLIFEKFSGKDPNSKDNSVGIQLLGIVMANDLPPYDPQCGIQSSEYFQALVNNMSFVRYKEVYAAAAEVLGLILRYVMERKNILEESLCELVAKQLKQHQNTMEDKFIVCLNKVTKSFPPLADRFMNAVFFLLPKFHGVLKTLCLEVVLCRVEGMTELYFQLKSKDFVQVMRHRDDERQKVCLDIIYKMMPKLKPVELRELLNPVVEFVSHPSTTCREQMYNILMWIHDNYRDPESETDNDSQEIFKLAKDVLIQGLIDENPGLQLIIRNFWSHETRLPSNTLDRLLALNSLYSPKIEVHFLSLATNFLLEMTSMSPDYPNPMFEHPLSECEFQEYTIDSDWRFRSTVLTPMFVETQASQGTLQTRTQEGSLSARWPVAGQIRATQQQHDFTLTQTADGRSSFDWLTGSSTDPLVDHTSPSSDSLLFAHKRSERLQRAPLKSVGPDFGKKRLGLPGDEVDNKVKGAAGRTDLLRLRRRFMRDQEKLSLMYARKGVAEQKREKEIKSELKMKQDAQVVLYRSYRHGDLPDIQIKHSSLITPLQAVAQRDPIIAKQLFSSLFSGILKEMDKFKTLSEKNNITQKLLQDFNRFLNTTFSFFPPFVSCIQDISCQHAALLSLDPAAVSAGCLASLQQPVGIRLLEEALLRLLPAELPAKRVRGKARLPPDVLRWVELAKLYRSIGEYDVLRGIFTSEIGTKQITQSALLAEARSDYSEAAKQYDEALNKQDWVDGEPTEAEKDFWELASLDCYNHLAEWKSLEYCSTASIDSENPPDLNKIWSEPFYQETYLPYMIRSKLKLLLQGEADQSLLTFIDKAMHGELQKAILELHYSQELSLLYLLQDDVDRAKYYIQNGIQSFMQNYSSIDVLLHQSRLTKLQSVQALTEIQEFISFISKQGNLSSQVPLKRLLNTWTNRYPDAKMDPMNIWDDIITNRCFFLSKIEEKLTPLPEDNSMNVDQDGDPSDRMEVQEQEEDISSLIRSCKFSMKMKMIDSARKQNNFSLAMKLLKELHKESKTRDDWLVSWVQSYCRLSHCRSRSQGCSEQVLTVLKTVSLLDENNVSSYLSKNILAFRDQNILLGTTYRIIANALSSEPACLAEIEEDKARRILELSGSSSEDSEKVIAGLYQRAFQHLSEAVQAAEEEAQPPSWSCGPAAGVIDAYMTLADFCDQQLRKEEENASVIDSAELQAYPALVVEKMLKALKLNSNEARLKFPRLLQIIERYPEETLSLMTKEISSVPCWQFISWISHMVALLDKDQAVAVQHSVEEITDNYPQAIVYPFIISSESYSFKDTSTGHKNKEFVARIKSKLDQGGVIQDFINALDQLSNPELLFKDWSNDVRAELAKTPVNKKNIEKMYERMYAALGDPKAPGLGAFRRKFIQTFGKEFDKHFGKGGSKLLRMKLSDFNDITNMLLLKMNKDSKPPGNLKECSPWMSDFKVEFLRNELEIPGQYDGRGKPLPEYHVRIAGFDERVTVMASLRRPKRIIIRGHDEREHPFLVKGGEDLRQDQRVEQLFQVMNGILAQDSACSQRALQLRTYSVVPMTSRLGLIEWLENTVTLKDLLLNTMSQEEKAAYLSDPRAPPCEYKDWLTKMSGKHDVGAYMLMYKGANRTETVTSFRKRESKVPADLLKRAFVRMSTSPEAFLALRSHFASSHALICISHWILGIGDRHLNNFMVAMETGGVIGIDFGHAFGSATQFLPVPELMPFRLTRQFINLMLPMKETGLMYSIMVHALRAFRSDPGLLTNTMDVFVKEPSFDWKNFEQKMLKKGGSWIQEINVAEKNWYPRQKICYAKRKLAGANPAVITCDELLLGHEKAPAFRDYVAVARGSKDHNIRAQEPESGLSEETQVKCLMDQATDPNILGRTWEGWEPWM

[2] = molecular target: T1, Phosphatidylinositol 5-phosphate 4-kinase type-2 gamma (Homo sapiens) (UniProt Q8TBX8); experiment: Inhibition of PIP5K2C LIP2 site in human HeLa cells lysate at 2 uM pre incubated for 15 mins followed by ATP acyl phosphate probe addition and measured after 10 mins by LC-MS/MS analysis relative to control; format: subcellular; details: time 25.0 min
T1 sequence (whole entry): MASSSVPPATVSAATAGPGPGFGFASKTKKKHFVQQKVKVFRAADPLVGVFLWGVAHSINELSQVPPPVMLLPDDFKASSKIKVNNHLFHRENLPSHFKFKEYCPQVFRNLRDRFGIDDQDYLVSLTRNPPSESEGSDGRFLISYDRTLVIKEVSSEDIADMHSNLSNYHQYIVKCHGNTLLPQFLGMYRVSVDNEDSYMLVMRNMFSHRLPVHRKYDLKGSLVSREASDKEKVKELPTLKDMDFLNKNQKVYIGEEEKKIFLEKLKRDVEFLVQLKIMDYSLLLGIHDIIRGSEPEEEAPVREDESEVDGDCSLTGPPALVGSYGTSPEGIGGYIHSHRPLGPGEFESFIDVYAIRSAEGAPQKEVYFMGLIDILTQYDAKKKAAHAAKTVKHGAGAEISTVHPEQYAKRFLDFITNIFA

[3] = molecular target: Serine/threonine-protein kinase MARK1 (Homo sapiens, UniProt Q9P0L2); experiment: Inhibition of MARK1 in human HeLa cells lysate pre incubated for 15 mins followed by ADP acyl phosphate probe addition and measured after 10 mins by LC-MS/MS analysis; format: subcellular
Sequence of Serine/threonine-protein kinase MARK1 (Q9P0L2 whole entry): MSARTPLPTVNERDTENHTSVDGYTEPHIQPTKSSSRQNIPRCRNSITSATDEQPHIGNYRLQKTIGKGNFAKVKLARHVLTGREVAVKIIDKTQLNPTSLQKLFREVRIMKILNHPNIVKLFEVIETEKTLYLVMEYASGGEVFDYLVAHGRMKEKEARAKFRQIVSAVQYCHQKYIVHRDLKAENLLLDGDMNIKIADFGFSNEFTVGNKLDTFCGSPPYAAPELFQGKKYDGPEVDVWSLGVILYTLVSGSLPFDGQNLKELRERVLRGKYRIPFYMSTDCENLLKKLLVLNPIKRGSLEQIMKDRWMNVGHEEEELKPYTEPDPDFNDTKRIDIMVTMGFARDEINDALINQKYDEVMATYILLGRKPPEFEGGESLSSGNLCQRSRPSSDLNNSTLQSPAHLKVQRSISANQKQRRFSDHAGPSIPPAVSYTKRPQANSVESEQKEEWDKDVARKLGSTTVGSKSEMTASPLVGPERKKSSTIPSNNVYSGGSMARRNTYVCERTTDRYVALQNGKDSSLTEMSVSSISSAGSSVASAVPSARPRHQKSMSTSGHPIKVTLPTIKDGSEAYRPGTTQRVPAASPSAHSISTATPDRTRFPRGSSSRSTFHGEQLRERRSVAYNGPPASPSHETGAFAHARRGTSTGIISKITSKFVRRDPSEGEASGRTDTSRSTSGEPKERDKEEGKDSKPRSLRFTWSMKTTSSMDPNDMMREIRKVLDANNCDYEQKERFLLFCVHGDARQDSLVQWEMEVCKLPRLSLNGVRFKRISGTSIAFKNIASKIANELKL

[4] = Toxicity in C57Bl/6 mouse assessed as effect on creatinine level at 50 mg/kg, ip for 14 days (reference value: < 0.2 mg/dl); format: organism-based; details: in vivo, 336 h, time 14 day
[5] = molecular target: Protein kinase C iota type (Homo sapiens) (UniProt P41743); experiment: Inhibition of PKCiota in human HeLa cells lysate at 2 uM pre incubated for 15 mins followed by ADP acyl phosphate probe addition and measured after 10 mins by LC-MS/MS analysis relative to control; format: subcellular; details: time 25.0 min
[6] = molecular target: Calcium/calmodulin-dependent protein kinase type II subunit delta (Homo sapiens, UniProt Q13557); experiment: Inhibition of CamK2d in human HeLa cells lysate at 50 uM pre incubated for 15 mins followed by ADP acyl phosphate probe addition and measured after 10 mins by LC-MS/MS analysis relative to control; format: subcellular; details: time 25.0 min
[7] = molecular target: Cyclin-dependent kinase 12 (Homo sapiens, UniProt Q9NYV4); experiment: Inhibition of CRK7 in human HeLa cells lysate pre incubated for 15 mins followed by ADP acyl phosphate probe addition and measured after 10 mins by LC-MS/MS analysis; format: subcellular
[8] = molecular target: T2, Serine/threonine-protein kinase ULK3 (Homo sapiens) (UniProt Q6PHR2); experiment: Inhibition of ULK3 in human HeLa cells lysate at 10 uM pre incubated for 15 mins followed by ADP acyl phosphate probe addition and measured after 10 mins by LC-MS/MS analysis relative to control; format: subcellular; details: time 25.0 min
T2 sequence (whole entry): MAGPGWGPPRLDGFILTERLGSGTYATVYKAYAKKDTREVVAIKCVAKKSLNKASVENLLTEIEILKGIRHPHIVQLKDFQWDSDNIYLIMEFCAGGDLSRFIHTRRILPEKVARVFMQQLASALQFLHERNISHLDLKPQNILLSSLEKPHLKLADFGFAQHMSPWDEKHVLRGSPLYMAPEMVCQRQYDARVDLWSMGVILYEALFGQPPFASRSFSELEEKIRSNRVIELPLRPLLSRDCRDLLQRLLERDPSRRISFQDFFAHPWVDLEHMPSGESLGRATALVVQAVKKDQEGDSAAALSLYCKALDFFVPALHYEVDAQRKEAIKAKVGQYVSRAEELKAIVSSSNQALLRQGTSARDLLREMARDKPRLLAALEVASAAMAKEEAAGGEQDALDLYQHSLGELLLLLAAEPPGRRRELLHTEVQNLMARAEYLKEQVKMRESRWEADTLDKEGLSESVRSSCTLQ

[9] = molecular target: Cyclin-dependent kinase 8/19 (Homo sapiens, UniProt P49336+Q9BWU1); experiment: Inhibition of CDK8/CDK11 in human HeLa cells lysate pre incubated for 15 mins followed by ATP acyl phosphate probe addition and measured after 10 mins by LC-MS/MS analysis; format: subcellular
Outline: (§1)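 KiNativ profiling in HeLa lysate (5 mg/mL total protein). Lysate incubated 15 min with inhibitor at 50, 10, 2, 0.8 or 0 μM. ATP or ADP acylphosphate probe then added (5 μM final) and reacted 10 min. Reaction stopped with urea and analysed by targeted MS, using up to four fragment ions per kinase peptide-probe conjugate. % inhibition taken against untreated lysate. Run in duplicate.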

[10] = molecular target: Calcium/calmodulin-dependent protein kinase kinase 1 (Homo sapiens, UniProt Q8N5S9); experiment: Inhibition of CAMKK1 in human HeLa cells lysate at 2 uM pre incubated for 15 mins followed by ADP acyl phosphate probe addition and measured after 10 mins by LC-MS/MS analysis relative to control; format: subcellular; details: time 25.0 min; outline: as §1
[11] = Inhibition of PCTAIRE2/3 in human HeLa cells lysate at 10 uM pre incubated for 15 mins followed by ADP acyl phosphate probe addition and measured after 10 mins by LC-MS/MS analysis relative to control; details: 25 min, condition cancer
[12] = molecular target: Phosphatidylinositol 4-phosphate 3-kinase C2 domain-containing subunit beta (Homo sapiens, UniProt O00750); experiment: Inhibition of PIK3C2B in human HeLa cells lysate pre incubated for 15 mins followed by ATP acyl phosphate probe addition and measured after 10 mins by LC-MS/MS analysis; format: subcellular
[13] = Inhibition of MST4/YSK1 in human HeLa cells lysate at 2 uM pre incubated for 15 mins followed by ATP acyl phosphate probe addition and measured after 10 mins by LC-MS/MS analysis relative to control; details: 25 min, condition cancer
[14] = molecular target: T3, Interleukin-1 receptor-associated kinase 4 (Homo sapiens) (UniProt Q9NWZ3); experiment: Inhibition of IRAK4 in human HeLa cells lysate at 50 uM pre incubated for 15 mins followed by ATP acyl phosphate probe addition and measured after 10 mins by LC-MS/MS analysis relative to control; format: subcellular; details: time 25.0 min
T3 sequence (whole entry): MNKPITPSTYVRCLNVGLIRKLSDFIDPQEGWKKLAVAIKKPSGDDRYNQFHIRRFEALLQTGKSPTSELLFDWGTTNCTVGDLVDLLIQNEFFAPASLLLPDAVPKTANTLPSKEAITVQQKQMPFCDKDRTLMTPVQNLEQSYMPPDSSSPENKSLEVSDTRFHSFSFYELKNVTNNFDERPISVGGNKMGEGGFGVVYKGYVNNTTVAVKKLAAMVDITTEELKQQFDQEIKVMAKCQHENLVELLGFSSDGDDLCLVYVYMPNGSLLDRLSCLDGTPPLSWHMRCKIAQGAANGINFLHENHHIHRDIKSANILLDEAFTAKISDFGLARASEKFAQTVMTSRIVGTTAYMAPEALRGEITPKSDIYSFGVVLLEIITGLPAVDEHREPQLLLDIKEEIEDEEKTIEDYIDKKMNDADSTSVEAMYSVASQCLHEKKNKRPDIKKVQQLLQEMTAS

SMILES: CCOc1cc(N2CCC(O)CC2)ccc1Nc1ncc2c(n1)N(C)c1ccccc1C(=O)N2C
- inhibition [1]: -4.8%
- inhibition [2]: 0.7%
- IC50 [3]: > 50 µM
- Activity [4]: < 0.2 mg/dL
- inhibition [5]: 18.9%
- inhibition [6]: 10.3%
- IC50 [7]: > 50 µM
- inhibition [8]: 1.2%
- IC50 [9]: > 50 µM
- inhibition [10]: -5.2%
- inhibition at 10 µM [11]: -4.4%
- IC50 [12]: > 50 µM
- inhibition at 2 µM [13]: -6.9%
- inhibition [14]: 15.6%
